Source: ChEMBL document CHEMBL4330163, “Veluflavanones A-P, Cytotoxic Geranylated Flavanones from Dalbergia velutina Stems” (J Nat Prod, 2019)

What was measured:
Assay type in all cases: functional, cell-based
HeLa S3 = assay: Cytotoxicity against human HeLaS3 cells by MTT assay
Summary of the method: (§1)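 Modified MTT colorimetric assay on five human cancer lines (KB epidermoid, HeLa S3 cervical, MCF-7 breast, Hep G2 hepatocellular, HT-29 colon adenocarcinoma). Doxorubicin was run as positive control.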

HepG2 = assay: Cytotoxicity against human HepG2 cells by MTT assay; summary of the method: as §1
MCF7 = assay: Cytotoxicity against human MCF7 cells by MTT assay; summary of the method: as §1
KB = assay: Cytotoxicity against human KB cells by MTT assay; summary of the method: as §1
HT-29 = assay: Cytotoxicity against human HT-29 cells by MTT assay; summary of the method: as §1

SMILES | IC50 (HeLa S3) [µM] | IC50 (HepG2) [µM] | IC50 (MCF7) [µM] | IC50 (KB) [µM] | IC50 (HT-29) [µM]
CC(C)=CCCC1(C)Oc2ccc3c(c2CC1O)O[C@H](c1ccc(O)cc1)CC3=O (stereo not given in full) | > 10 | > 10 | > 10 | > 10 | > 10
C=C(C)/C=C/CC1(C)CCc2c(ccc3c2O[C@H](c2ccc(O)cc2)CC3=O)O1 (stereo not given in full) | > 10 | > 10 | > 10 | > 10 | > 10
C=C(C)C(O)CC/C(C)=C/Cc1c(O)ccc2c1O[C@H](c1ccc(O)cc1)CC2=O (stereo not given in full) | > 10 | > 10 | > 10 | > 10 | > 10
C/C(=C\Cc1c(O)ccc2c1O[C@H](c1ccc(O)cc1)CC2=O)C/C=C/C(C)(C)O | > 10 | > 10 | > 10 | > 10 | > 10
C=C(C)C(O)CCC1(C)CCc2c(ccc3c2O[C@H](c2ccc(O)cc2)CC3=O)O1 (stereo not given in full) | > 10 | > 10 | > 10 | > 10 | > 10
CC1=CCC(O)C(C)(C)C1Cc1c(O)ccc2c1O[C@H](c1ccc(O)cc1)CC2=O (stereo not given in full) | > 10 | > 10 | > 10 | > 10 | > 10
COC(C)(C)/C=C/CC1(C)CCc2c(ccc3c2O[C@H](c2ccc(O)cc2)CC3=O)O1 (stereo not given in full) | 8.6 | > 10 | > 10 | > 10 | > 10
CC(C)=CCC/C(C)=C/Cc1c(O)ccc2c1O[C@H](c1ccc(O)cc1)CC2=O | > 10 | > 10 | > 10 | > 10 | > 10
CC(C)=CCCC1(C)CCc2c(ccc3c2O[C@H](c2ccc(O)cc2)CC3=O)O1 (stereo not given in full) | 8.1 | > 10 | 9.9 | 9.9 | > 10
CC(C)=CCCC(C)(O)C1Cc2c(ccc3c2O[C@H](c2ccc(O)cc2)CC3=O)O1 (stereo not given in full) | > 10 | > 10 | > 10 | > 10 | > 10
COC(C)(C)/C=C/C/C(C)=C/Cc1c(O)ccc2c1O[C@H](c1ccc(O)cc1)CC2=O | > 10 | > 10 | > 10 | > 10 | > 10
CC1(CCC(O)C(C)(C)O)CCc2c(ccc3c2O[C@H](c2ccc(O)cc2)CC3=O)O1 (stereo not given in full) | > 10 | > 10 | > 10 | > 10 | > 10
CC(C)=CCCC1(C)CCc2c(cc(O)c3c2O[C@H](c2ccc(O)cc2)CC3=O)O1 (stereo not given in full) | 9.9 | > 10 | > 10 | > 10 | > 10
CC(C)(O)/C=C/CC1(C)CCc2c(ccc3c2O[C@H](c2ccc(O)cc2)CC3=O)O1 (stereo not given in full) | 6.6 | > 10 | > 10 | > 10 | > 10
C=C(CCC=C(C)C)C(O)Cc1c(O)ccc2c1O[C@H](c1ccc(O)cc1)CC2=O (stereo not given in full) | > 10 | > 10 | > 10 | > 10 | > 10
CC1(CCC2OC2(C)C)CCc2c(ccc3c2O[C@H](c2ccc(O)cc2)CC3=O)O1 (stereo not given in full) | 8.3 | > 10 | > 10 | > 10 | > 10
COC(C=C(C)C)C/C(C)=C/Cc1c(O)ccc2c1O[C@H](c1ccc(O)cc1)CC2=O (stereo not given in full) | > 10 | > 10 | > 10 | > 10 | > 10
COc1cccc2c1C(=O)c1c(O)c3c(c(O)c1C2=O)C[C@@](O)(C(=O)CO)C[C@@H]3O[C@H]1C[C@H](N)[C@H](O)[C@H](C)O1 [DOXORUBICIN] | 0.03 | 1.07 | 0.61 | 0.13 | 0.34
